Data on 41 compounds can be found in ChEMBL document CHEMBL1156929, “Synthesis, biological evaluation, and molecular modeling of 1-benzyl-1H-imidazoles as selective inhibitors of aldosterone synthase (CYP11B2)” (J Med Chem, 2010).

A value given as a limit tells only on which side of the number the result lay.

Assay [1] addresses T1, Cytochrome P450 11B2, mitochondrial (Homo sapiens, UniProt P19099).
T1 sequence (P19099 whole entry): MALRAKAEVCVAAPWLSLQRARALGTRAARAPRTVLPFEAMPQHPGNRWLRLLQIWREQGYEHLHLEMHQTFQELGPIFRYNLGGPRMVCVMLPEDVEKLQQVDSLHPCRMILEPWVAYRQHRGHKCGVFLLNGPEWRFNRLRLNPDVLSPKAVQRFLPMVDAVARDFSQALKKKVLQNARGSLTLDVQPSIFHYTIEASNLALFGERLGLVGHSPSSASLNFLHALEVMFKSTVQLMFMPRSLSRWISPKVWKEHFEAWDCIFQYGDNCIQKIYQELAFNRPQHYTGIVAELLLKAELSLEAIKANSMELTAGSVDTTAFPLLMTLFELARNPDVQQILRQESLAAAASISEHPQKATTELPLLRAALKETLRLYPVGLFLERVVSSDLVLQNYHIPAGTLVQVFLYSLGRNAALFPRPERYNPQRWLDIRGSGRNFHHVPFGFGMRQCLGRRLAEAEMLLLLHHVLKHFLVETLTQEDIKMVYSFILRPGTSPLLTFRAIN
Nature of the assay: Inhibition of human CYP11B2 expressed in chinese hamster V79 cells. It is filed as cell-based. Summed up:
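Confluent V79 cells stably overexpressing human CYP11B2, 37 °C, 5% CO2. […] Steroids were extracted from medium with diethylether at pH 10.5 and quantified by HPLC (UV 243 nm) using peak-area ratios to methylprednisolone internal standard. IC50 from at least five concentrations, fitted to vi = v0/(1+I/IC50).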

Assay [2] concerns the target T2, Cytochrome P450 11B1, mitochondrial (Homo sapiens, UniProt P15538).
T2 sequence (P15538 whole entry): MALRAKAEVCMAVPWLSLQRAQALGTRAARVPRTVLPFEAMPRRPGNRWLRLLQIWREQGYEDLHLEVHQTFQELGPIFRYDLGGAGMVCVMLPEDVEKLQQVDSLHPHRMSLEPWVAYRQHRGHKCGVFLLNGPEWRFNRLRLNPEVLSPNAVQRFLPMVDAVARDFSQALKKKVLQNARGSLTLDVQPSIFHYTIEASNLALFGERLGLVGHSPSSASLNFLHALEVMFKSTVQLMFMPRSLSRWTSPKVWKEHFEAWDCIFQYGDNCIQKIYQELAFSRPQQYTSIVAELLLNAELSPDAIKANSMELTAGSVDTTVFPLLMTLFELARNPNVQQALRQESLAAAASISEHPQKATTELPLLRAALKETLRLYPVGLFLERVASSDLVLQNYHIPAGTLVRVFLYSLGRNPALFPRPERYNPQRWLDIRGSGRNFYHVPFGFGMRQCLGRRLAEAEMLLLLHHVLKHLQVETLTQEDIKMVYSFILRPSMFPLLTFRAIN
Nature of the assay: Inhibition of human CYP11B1 expressed in chinese hamster V79 cells. It is filed as cell-based.

With `N#Cc1ccc(Cn2cncc2CCCO)cc1`, the figures for the IC50 in assay [1] (read-out: IC50) and in assay [2] (read-out: IC50) were 13 nM and 48 nM, respectively.

For `N#Cc1ccc(Cn2ccnc2)cc1`, the IC50 in assay [1] (read-out: IC50) came out at 372 nM; in assay [2] (read-out: IC50), 368 nM.

On to `OCc1ccc(Cn2ccnc2)cc1`, for which the IC50 is above 1000 nM in assay [1], above 1000 nM in assay [1] (read-out: IC50) and 695 nM in assay [2] (read-out: IC50).

As for `Brc1cccc(Cn2ccnc2)c1`, the figures for the IC50 in assay [1] (read-out: IC50) and in assay [2] (read-out: IC50) were 365 nM and 143 nM, respectively.

With `N#Cc1ccc(Cn2cncc2Br)cc1`, the IC50 came to 23 nM in assay [1] (read-out: IC50) and 73 nM in assay [2] (read-out: IC50).

Take `N#Cc1ccc(Cn2cncc2-c2ccccc2F)cc1`: the IC50 was 2.3 nM in assay [1] (read-out: IC50) and 20 nM in assay [2] (read-out: IC50).

Take `COc1ccc(Cn2cncc2CCCO)cc1`: the IC50 in assay [1] (read-out: IC50) amounted to 59 nM.

As for `Nc1cccc(Cn2ccnc2)c1`, the IC50 turned out to be 600 nM in assay [1] (read-out: IC50) and 390 nM in assay [2] (read-out: IC50).

`Clc1ccc(Cn2cncc2-c2ccccc2)cc1`: the results for the IC50 in assay [1] (read-out: IC50) and in assay [2] (read-out: IC50) were 5.8 nM and 25 nM, respectively.

As to `N#Cc1ccc(Cn2cncc2-c2ccccc2)cc1`, the IC50 in assay [2] (read-out: IC50) turned out to be 28 nM.

With `Clc1cccc(Cn2ccnc2)c1`, the IC50 in assay [1] (read-out: IC50) stood at 457 nM; in assay [2] (read-out: IC50) it was 151 nM.

As for `N#Cc1ccc(Cn2cncc2-c2ccc(F)cc2)cc1`, the values for the IC50 in assay [1] (read-out: IC50) and in assay [2] (read-out: IC50) were 25 nM and 27 nM, respectively.

For the compound `Cc1cccc(-c2cncn2Cc2ccc(C#N)cc2)c1`, the IC50 is 5.2 nM in assay [1] (read-out: IC50) and 6.2 nM in assay [2] (read-out: IC50).

Turning to `OCc1cccc(Cn2ccnc2)c1`, the IC50 was 1170 nM in assay [1] (read-out: IC50) and 206 nM in assay [2] (read-out: IC50).

Consider `c1ccc(Cn2cncc2-c2ccccc2)cc1`, for which the IC50 came to 11 nM in assay [1] (read-out: IC50) and 4.8 nM in assay [2] (read-out: IC50).

Take `Cc1cncn1Cc1ccc(C#N)cc1`: in assay [1] (read-out: IC50), the IC50 is 12 nM.

Turning to `N#Cc1ccc(Cn2cncc2-c2ccncc2)cc1`, the IC50 is 407 nM in assay [1] (read-out: IC50) and 307 nM in assay [2] (read-out: IC50).

Consider `c1ccc(Cn2ccnc2)cc1` [BENZYLIMIDAZOLE], for which the figures for the IC50 in assay [1] (read-out: IC50) and in assay [2] (read-out: IC50) were 1800 nM and 709 nM, respectively.

For `COC(=O)CCc1cncn1Cc1ccc(F)cc1`, the IC50 in assay [1] (read-out: IC50) is 50 nM; in assay [2] (read-out: IC50) it was 104 nM.

As for `COC(=O)CCc1cncn1Cc1ccccc1`, the IC50 in assay [1] (read-out: IC50) is 193 nM; in assay [2] (read-out: IC50), 326 nM.

`Brc1ccc(Cn2ccnc2)cc1`: the IC50 was 479 nM in assay [1] (read-out: IC50) and 211 nM in assay [2] (read-out: IC50).

With `N#Cc1ccc(Cn2cncc2-c2cccc(F)c2)cc1`, the IC50 in assay [2] (read-out: pIC50 (converted)) was 32.4 nM.

On to `Brc1ccc(Cn2cncc2-c2ccccc2)cc1`, for which the figures for the IC50 in assay [1] (read-out: IC50) and in assay [2] (read-out: IC50) were 5.1 nM and 7 nM, respectively.

With `Cc1ccc(-c2cncn2Cc2ccc(C#N)cc2)cc1`, the IC50 in assay [1] (read-out: IC50) came to 117 nM; in assay [2] (read-out: IC50) it was 130 nM.

For the compound `N#Cc1ccc(Cn2cncc2CO)cc1`, the IC50 in assay [1] (read-out: IC50) was 29 nM; in assay [2] (read-out: pIC50 (converted)), 282 nM.

Regarding `COC(=O)CCc1cncn1Cc1ccc(Cl)cc1`, the IC50 in assay [1] (read-out: IC50) worked out at 177 nM; in assay [2] (read-out: IC50) it was 123 nM.

Turning to `OCCCc1cncn1Cc1ccccc1`, the IC50 in assay [1] (read-out: IC50) stood at 286 nM; in assay [2] (read-out: IC50), 181 nM.

On to `Cc1ccccc1-c1cncn1Cc1ccc(C#N)cc1`, for which the IC50 came out at 3.7 nM in assay [1] (read-out: IC50) and 5.7 nM in assay [2] (read-out: IC50).

As to `OCCCc1cncn1Cc1ccc(F)cc1`, the IC50 in assay [1] (read-out: IC50) came to 16 nM.

On to `COC(=O)CCc1cncn1Cc1ccc(OC)cc1`, for which the figures for the IC50 in assay [1] (read-out: IC50) and in assay [2] (read-out: IC50) were 121 nM and 111 nM, respectively.

As to `Clc1ccc(Cn2ccnc2)cc1`, the IC50 in assay [1], in assay [1] (read-out: IC50) and in assay [2] (read-out: IC50) was above 1000 nM each time.

`N#Cc1cccc(Cn2ccnc2)c1`: the IC50 in assay [1], in assay [1] (read-out: IC50) and in assay [2] (read-out: IC50) was above 1000 nM throughout.

With `CCOC(=O)c1cncn1[C@H](C)c1ccccc1` [ETOMIDATE], the IC50 in assay [1] (read-out: IC50) was determined as 1.7 nM.

`COC(=O)c1cncn1Cc1ccc(C#N)cc1`: the IC50 in assay [1] (read-out: IC50) amounted to 7 nM.

As to `Fc1ccc(Cn2ccnc2)cc1`, the IC50 in assay [1] (read-out: IC50) came to 330 nM; in assay [2] (read-out: IC50), 494 nM.

As for `COc1ccc(Cn2cncc2-c2ccccc2)cc1`, the results for the IC50 in assay [1] (read-out: IC50) and in assay [2] (read-out: IC50) were 14 nM and 11 nM, respectively.

Consider `OCCCc1cncn1Cc1ccc(Br)cc1`, for which the IC50 came out at 6.2 nM in assay [1] (read-out: IC50) and 18 nM in assay [2] (read-out: IC50).

As for `Fc1cccc(Cn2ccnc2)c1`, the IC50 in assay [1] (read-out: IC50) was 815 nM; in assay [2] (read-out: IC50), 206 nM.

Turning to `Nc1ccc(Cn2ccnc2)cc1`, the IC50 in assay [1] was above 1000 nM; in assay [1] (read-out: IC50), above 1000 nM; in assay [2] (read-out: IC50), 236 nM.

For the compound `Fc1ccc(Cn2cncc2-c2ccccc2)cc1`, the IC50 in assay [1] (read-out: IC50) was 11 nM; in assay [2] (read-out: IC50) it was 16 nM.

Consider `OCCCc1cncn1Cc1ccc(Cl)cc1`, for which the IC50 in assay [1] (read-out: IC50) is 55 nM; in assay [2] (read-out: IC50), 44 nM.
